Molecules are shown by their SMILES. Calls of active or inactive are those of the source. The rule behind the calls is not given here.

In experiment [1] the test system is VSMC. The experiment is described as follows: Antiproliferative activity against rat VSMC assessed as reduction in EdU incorporation after 18 hrs by Hoechst 33342 staining-based fluorescence assay. It counts as functional, cell-based.
Experiment [2] relates to VSMC. The experiment can be described thus: Antiproliferative activity against human VSMC assessed as reduction in EdU incorporation after 18 hrs by Hoechst 33342 staining-based fluorescence assay. It counts as functional, cell-based.
For experiment [3], the target named is Transcriptional enhancer factor TEF-1 (Homo sapiens, UniProt P28347). The experiment is described as follows: Inhibition of Gal4-fused TEAD1 (unknown origin) interaction with YAP expressed in human HeLa cells assessed as basal transcriptional activity level after 6 hrs by nanoluciferase reporter gene assay. It counts as cell-based.
The target of experiment [4] is Transcriptional enhancer factor TEF-3 (Homo sapiens, UniProt Q15561). The experiment is described as follows: Inhibition of Gal4-fused TEAD4 (unknown origin) interaction with YAP expressed in human HeLa cells assessed as basal transcriptional activity level after 6 hrs by nanoluciferase reporter gene assay. It counts as cell-based.
Experiment [5] deals with VSMC. The experiment is described as follows: Inhibition of GAPDH m-RNA expression in rat VSMC at 60 uM by RT-qPCR analysis. It counts as functional, cell-based. In short, it runs like this:
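Rat aortic VSMCs (male Sprague-Dawley, 10% FCS/DMEM) were treated with 60 μM compound for 6 h; n = 3. Total RNA was reverse-transcribed with random primers and quantified by SYBR Green qPCR. Data were normalized to nonstimulated controls.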

The test system of experiment [6] is HeLa. The experiment is described as follows: Inhibition of TEAD in human HeLa cells assessed as reduction in CTGF m-RNA expression incubated for 2 hrs followed by compound wash out and re-treatment for 4 hrs by NanoGlo assay. It counts as cell-based.
In experiment [7] the target is T1, Serum response factor (Homo sapiens) (UniProt P11831).
T1 sequence (whole entry): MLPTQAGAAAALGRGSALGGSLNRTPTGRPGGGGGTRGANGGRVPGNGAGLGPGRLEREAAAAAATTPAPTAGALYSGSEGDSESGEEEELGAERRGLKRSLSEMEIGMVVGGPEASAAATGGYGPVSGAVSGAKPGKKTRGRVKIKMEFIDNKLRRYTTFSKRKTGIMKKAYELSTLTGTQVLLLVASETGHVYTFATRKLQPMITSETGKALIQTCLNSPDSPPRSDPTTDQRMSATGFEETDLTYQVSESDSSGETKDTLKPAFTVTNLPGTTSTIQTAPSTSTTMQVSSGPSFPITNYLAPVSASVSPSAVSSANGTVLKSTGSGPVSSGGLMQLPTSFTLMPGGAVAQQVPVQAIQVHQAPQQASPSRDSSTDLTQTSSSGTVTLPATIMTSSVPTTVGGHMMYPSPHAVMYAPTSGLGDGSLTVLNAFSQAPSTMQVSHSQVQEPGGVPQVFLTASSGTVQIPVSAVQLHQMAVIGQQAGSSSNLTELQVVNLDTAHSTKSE
The experiment is described as follows: Inhibition of SRF (unknown origin) mediated VP16 transcription expressed in human HeLa cells assessed as basal transcriptional activity level up to 100 uM after 6 hrs by nanoluciferase reporter gene assay. In kind it is cell-based.

Experiment [8] relates to HeLa. The experiment is described as follows: Antiproliferative activity against human HeLa cells assessed as reduction in EdU incorporation after 24 hrs by Hoechst 33342 staining-based fluorescence assay. It counts as functional, cell-based. In short, it runs like this:
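Click-iT EdU assay. Cells were treated with compound for 24 h total, with 10 μM EdU present for the final labeling period. Cells were then fixed in 4% formaldehyde, stained for EdU and counterstained with Hoechst 33342 for 20 min. EdU-positive nuclei were counted in at least three fields per well; n = 4.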

Experiment [9] concerns HeLa. The experiment is described as follows: Inhibition of Gal4 expression in human HeLa cells assessed as basal transcriptional activity level at 100 uM after 6 hrs by nanoluciferase reporter gene assay. It counts as functional, cell-based.
The subject of experiment [10] is VSMC. The experiment is described as follows: Antimigratory activity in […] incubated for overnight followed by media replacement and measured every hour for 24 hrs by phase contrast microscopic analysis. In kind it is functional, cell-based. The method in brief: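 IncuCyte real-time scratch wound assay. Cells were seeded in 96-well plates and grown 36 h, then pretreated overnight with compound. Wells were scratched and the medium was replaced with compound-containing medium. Phase-contrast images of the wound were taken hourly for 24 h and relative wound confluence was calculated; n = 4.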

Sequence of Transcriptional enhancer factor TEF-1 (P28347 whole entry, the tested form may be a part): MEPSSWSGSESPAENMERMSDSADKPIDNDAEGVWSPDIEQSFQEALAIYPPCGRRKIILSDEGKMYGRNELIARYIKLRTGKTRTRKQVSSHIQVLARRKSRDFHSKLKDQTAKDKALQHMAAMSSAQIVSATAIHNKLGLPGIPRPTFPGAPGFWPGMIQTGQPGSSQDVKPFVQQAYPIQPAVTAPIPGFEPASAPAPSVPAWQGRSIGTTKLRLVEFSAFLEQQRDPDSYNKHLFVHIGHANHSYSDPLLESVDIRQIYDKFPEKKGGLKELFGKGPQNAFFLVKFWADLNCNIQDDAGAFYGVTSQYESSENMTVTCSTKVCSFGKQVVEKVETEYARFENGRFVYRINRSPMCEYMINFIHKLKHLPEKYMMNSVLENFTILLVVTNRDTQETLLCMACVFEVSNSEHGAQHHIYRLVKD
Sequence of Transcriptional enhancer factor TEF-3 (Q15561 whole entry, the tested form may be a part): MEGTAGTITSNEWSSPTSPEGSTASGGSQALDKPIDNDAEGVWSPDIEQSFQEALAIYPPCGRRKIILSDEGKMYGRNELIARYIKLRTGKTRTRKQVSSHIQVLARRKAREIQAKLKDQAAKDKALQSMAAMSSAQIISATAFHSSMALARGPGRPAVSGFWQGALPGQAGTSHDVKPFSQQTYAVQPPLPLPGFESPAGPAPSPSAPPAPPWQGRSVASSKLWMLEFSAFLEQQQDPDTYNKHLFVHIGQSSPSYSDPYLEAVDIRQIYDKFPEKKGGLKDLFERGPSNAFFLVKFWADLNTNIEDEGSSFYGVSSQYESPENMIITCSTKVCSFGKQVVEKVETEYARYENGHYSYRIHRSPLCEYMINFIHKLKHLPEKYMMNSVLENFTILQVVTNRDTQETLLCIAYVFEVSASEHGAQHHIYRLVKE

Turning to `Cc1ccc2c(c1)c1c3n2CCNC3CCC1` (stereo unspecified) [PIRLINDOLE], the Activity entry in the experiment on VSMC [1], in the experiment with HeLa [8] and with VSMC [10] was “Dose-dependent effect” throughout. The 50% effective concentration (EC50) with VSMC [1] stood at 10 µM; with VSMC [2], 1.5 µM. Further, the half-inhibitory concentration (IC50) in experiment [3] came out at 40 µM; in experiment [4] it was 36 µM. Moreover, the inhibition entry (in the experiment on VSMC [5]; in experiment [7]; in the experiment with HeLa [9]) was “inactive” in each case. Moreover, the inhibition entry with HeLa [6] was “Dose-dependent effect”.

The values above are taken from ChEMBL document CHEMBL4422642, “Antiproliferative and Antimigratory Effects of a Novel YAP-TEAD Interaction Inhibitor Identified Using in Silico Molecular Docking” (J Med Chem, 2019).
